Source: ChEMBL document CHEMBL1817562, “Docking and SAR studies of D- and L-isofagomine isomers as human β-glucocerebrosidase inhibitors” (Bioorg Med Chem, 2011)

How the values were obtained:
[1] = target: T1, Tissue alpha-L-fucosidase (Bos taurus) (UniProt Q2KIM0); settings: 1000 uM
T1 sequence (whole entry): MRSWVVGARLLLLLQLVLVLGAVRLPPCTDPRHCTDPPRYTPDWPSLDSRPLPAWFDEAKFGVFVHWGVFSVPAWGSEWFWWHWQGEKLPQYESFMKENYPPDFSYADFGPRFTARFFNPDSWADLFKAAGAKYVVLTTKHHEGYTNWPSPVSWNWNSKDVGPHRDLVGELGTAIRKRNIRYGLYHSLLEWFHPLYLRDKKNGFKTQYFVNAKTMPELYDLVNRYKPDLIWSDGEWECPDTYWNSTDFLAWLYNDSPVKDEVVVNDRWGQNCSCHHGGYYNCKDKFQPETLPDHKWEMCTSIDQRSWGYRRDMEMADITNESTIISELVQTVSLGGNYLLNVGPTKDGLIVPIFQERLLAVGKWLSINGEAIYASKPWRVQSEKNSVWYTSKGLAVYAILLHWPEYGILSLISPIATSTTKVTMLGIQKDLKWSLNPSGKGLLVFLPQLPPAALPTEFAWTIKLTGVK

[2] = test system: Canavalia ensiformis; experiment: Inhibition of jack beans alpha-mannosidase assessed as production of p-nitrophenol at 1000 uM by spectrophotometry
Method in brief: (§1)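 p-Nitrophenyl glycoside matched to each enzyme, 2 mM, with enzyme at that enzyme's optimum pH: Penicillium decumbens α-L-rhamnosidase pH 4.0, bovine liver β-galactosidase pH 6.8, coffee bean α-galactosidase pH 6.5, jack bean α-mannosidase pH 4.5, snail β-mannosidase pH 4.5. Stopped with 400 mM Na2CO3; released p-nitrophenol read at 400 nm.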

[3] = target: T2, Beta-galactosidase (Bos taurus, UniProt Q58D55); experiment: Inhibition of bovine liver beta-galactosidase assessed as production of p-nitrophenol by spectrophotometry
T2 sequence (Q58D55 whole entry): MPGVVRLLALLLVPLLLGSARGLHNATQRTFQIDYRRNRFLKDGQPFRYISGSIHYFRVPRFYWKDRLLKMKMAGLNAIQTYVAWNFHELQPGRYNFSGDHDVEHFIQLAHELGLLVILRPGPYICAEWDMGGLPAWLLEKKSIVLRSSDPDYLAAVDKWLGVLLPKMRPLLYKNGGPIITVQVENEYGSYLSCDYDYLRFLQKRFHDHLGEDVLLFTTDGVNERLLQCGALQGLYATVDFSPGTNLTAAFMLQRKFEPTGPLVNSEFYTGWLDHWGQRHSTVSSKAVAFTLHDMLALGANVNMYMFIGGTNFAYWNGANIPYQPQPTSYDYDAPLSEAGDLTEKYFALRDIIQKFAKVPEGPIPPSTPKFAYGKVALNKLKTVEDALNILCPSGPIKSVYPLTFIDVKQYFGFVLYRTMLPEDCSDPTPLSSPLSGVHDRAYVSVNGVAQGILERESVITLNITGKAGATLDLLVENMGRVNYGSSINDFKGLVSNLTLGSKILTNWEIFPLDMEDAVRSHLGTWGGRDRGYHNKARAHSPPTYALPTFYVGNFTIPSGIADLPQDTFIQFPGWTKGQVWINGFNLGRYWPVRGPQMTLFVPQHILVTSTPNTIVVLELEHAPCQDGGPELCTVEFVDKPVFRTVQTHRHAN

[4] = target: Lactase/phlorizin hydrolase (Rattus norvegicus, UniProt Q02401); experiment: Inhibition of rat intestinal lactase assessed as production of p-nitrophenol by spectrophotometry
Sequence of Lactase/phlorizin hydrolase (Q02401 868-1928 limits assumed): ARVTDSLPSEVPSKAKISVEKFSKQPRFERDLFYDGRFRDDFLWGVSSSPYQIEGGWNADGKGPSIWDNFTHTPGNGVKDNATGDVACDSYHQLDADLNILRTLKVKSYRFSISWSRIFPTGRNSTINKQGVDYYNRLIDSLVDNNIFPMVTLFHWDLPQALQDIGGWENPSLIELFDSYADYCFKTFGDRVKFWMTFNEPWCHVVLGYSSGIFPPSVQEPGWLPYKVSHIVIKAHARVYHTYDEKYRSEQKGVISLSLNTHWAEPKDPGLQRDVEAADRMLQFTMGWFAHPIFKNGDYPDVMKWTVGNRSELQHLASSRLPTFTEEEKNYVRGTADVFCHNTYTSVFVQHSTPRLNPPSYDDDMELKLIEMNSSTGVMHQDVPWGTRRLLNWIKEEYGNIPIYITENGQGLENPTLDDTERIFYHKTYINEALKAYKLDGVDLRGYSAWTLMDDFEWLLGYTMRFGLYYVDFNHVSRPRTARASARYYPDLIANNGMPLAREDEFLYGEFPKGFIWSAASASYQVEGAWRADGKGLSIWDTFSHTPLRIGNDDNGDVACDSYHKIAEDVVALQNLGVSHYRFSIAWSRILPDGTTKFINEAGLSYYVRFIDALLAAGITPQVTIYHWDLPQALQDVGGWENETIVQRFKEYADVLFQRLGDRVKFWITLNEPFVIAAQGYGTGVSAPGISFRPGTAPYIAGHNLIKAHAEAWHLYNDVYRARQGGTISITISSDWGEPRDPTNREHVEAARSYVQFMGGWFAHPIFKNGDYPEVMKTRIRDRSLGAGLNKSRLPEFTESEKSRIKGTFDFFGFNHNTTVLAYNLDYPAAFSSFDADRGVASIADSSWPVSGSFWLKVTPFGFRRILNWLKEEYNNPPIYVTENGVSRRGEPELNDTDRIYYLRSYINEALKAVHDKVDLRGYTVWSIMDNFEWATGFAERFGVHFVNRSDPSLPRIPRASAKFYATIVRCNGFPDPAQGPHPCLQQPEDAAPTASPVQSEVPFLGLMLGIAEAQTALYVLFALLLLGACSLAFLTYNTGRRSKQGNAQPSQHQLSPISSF

[5] = organism: Rattus norvegicus; settings: 1000 uM
[6] = test system: Oryza sativa; settings: 1000 uM
[7] = target: Sucrase-isomaltase, intestinal (Rattus norvegicus, UniProt P23739); experiment: Inhibition of rat intestinal sucrase assessed as release of D-glucose at by spectrophotometry
Sequence of Sucrase-isomaltase, intestinal (P23739 1-1013 limits assumed): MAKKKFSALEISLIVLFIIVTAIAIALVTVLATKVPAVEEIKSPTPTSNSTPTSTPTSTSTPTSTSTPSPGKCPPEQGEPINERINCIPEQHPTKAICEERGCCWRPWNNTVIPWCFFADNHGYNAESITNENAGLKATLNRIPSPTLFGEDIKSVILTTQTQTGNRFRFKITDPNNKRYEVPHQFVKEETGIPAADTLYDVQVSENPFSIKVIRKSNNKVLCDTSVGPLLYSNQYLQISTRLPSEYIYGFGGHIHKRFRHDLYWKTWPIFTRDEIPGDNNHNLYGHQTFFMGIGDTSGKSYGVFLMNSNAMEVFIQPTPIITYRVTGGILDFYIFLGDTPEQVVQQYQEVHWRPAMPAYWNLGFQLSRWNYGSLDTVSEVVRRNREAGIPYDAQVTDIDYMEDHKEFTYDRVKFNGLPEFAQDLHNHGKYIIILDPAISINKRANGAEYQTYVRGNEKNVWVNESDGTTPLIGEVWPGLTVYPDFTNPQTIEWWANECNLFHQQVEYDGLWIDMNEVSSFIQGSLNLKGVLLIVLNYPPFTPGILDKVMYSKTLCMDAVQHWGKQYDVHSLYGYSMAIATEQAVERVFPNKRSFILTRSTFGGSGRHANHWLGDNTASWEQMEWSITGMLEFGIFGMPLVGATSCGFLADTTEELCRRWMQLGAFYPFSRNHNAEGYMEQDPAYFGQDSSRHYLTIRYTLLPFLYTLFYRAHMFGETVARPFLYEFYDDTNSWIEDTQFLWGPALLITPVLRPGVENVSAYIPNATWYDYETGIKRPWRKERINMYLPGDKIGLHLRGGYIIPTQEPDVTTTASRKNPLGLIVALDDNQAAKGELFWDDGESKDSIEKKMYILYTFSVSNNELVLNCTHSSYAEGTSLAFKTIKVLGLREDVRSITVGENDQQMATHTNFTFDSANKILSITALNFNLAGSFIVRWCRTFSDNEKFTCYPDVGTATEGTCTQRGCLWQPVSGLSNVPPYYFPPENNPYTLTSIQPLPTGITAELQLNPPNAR
Sequence of Sucrase-isomaltase, intestinal (P23739 1014-1841 limits assumed): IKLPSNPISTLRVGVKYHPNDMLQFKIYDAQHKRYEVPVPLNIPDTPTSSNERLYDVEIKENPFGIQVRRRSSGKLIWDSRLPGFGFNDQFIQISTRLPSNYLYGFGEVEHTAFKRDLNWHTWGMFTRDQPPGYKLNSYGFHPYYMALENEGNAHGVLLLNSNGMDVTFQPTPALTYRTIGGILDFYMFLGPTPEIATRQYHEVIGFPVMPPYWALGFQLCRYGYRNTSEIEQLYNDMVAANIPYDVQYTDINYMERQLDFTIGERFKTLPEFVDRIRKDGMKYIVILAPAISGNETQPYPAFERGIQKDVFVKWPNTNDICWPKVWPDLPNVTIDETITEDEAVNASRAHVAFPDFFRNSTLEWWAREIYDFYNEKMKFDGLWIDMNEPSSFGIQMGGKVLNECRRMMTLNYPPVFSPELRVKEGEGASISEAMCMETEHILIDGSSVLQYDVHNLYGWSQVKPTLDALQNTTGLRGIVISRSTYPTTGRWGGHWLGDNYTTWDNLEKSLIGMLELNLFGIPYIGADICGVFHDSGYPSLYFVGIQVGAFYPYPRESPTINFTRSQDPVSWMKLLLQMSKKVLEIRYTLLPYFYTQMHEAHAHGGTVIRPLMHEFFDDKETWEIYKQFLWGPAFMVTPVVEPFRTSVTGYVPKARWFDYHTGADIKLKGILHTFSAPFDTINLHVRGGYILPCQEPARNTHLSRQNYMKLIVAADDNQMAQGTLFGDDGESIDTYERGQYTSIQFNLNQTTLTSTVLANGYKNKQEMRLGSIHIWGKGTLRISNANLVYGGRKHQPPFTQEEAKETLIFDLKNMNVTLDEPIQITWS

[8] = test system: Penicillium decumbens; experiment: Inhibition of Penicillium decumbens alpha-L-rhamnosidase assessed as production of p-nitrophenol at 1000 uM by spectrophotometry
Method in brief: as §1

[9] = Inhibition of almond beta-glucosidase assessed as production of p-nitrophenol using p-nitrophenyl glycoside as substrate by spectrophotometry
[10] = test system: Coffea; experiment: Inhibition of coffee beans alpha-galactosidase assessed as production of p-nitrophenol at 1000 uM by spectrophotometry
Method in brief: as §1

[11] = test system: Helix pomatia; experiment: Inhibition of snail beta-mannosidase assessed as production of p-nitrophenol at 1000 uM by spectrophotometry
Method in brief: as §1

[12] = test system: Prunus dulcis; settings: 1000 uM
[13] = target: T3, Glucosylceramidase (Bos taurus) (UniProt Q2KHZ8); experiment: Inhibition of bovine liver beta-glucosidase assessed as production of p-nitrophenol using p-nitrophenyl glycoside as substrate at 1000 uM by spectrophotometry
T3 sequence (whole entry): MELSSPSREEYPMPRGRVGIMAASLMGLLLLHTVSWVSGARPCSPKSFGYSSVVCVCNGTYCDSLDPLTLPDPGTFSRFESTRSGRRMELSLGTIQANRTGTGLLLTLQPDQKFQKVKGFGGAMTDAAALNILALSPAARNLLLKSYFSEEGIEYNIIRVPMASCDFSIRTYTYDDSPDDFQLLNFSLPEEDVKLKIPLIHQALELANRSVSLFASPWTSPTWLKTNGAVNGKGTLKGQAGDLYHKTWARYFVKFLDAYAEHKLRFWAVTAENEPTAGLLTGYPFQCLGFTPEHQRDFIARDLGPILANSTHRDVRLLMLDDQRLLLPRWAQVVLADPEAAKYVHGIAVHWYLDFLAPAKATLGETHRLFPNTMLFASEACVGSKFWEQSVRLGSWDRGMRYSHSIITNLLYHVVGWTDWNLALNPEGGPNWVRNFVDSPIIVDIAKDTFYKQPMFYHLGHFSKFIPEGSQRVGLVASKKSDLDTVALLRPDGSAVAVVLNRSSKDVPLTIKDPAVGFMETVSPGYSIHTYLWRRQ

[14] = Inhibition of rat intestinal maltase assessed as production of D-glucose using maltose as substrate after 10 to 30 mins by spectrophotometry
Method in brief: (§2)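 Enzymes were rice α-glucosidase at pH 5.0 and rat small-intestine brush border membranes (Kessler method) at pH 5.8. Each reaction contained 25 mM maltose and enzyme and was incubated 10–30 min at 37 °C. Reactions were stopped by heating at 100 °C for 3 min, then centrifuged. Released D-glucose was measured with a glucose test reagent by absorbance at 505 nm.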

[15] = target: Sucrase-isomaltase, intestinal (Rattus norvegicus) (UniProt P23739); settings: 1000 uM
Sequence of Sucrase-isomaltase, intestinal (Rattus norvegicus) (P23739 1-1013 limits assumed): as the sequence (P23739 1-1013 limits assumed) above
Sequence of Sucrase-isomaltase, intestinal (Rattus norvegicus) (P23739 1014-1841 limits assumed): as the sequence (P23739 1014-1841 limits assumed) above

[16] = target: T4, Beta-galactosidase (Bos taurus) (UniProt Q58D55); experiment: Inhibition of bovine liver beta-galactosidase assessed as production of p-nitrophenol at 1000 uM by spectrophotometry
T4 sequence (whole entry): T2 sequence (Q58D55 whole entry)
Method in brief: as §1

[17] = target: T5, Lysosomal acid glucosylceramidase (Homo sapiens) (UniProt P04062); settings: 1000 uM
T5 sequence (whole entry): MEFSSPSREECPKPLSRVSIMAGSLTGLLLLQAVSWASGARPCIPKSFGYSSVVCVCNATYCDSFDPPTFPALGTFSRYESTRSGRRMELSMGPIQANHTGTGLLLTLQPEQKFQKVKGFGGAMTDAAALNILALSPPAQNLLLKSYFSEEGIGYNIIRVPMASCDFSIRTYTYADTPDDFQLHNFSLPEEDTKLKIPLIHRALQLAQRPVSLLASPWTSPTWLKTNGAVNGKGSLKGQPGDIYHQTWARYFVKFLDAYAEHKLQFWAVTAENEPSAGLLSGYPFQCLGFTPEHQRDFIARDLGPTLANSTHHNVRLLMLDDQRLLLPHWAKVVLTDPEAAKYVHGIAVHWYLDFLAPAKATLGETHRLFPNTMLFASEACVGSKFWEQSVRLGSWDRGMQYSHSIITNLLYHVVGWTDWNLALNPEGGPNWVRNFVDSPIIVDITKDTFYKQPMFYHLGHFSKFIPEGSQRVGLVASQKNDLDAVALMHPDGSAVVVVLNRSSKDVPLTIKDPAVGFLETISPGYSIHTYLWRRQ

[18] = Inhibition of rice alpha-glucosidase assessed as production of D-glucose using maltose as substrate after 10 to 30 mins by spectrophotometry; set-up: species or system Oryza sativa
Method in brief: as §2

[19] = target: Sucrase-isomaltase, intestinal (Rattus norvegicus) (UniProt P23739); settings: 1000 uM; remark: listed apart in the source
[20] = organism: Rattus norvegicus; experiment: Inhibition of rat intestinal cellobiase assessed as production of p-nitrophenol at 1000 uM by spectrophotometry
[21] = target: Lactase/phlorizin hydrolase (Rattus norvegicus) (UniProt Q02401); settings: 1000 uM
Sequence of Lactase/phlorizin hydrolase (Rattus norvegicus) (Q02401 868-1928 limits assumed): as the sequence (Q02401 868-1928 limits assumed) above

[22] = Inhibition of rat intestinal cellobiase assessed as production of p-nitrophenol by spectrophotometry

Structure (SMILES)	inhibition [1] [%]	inhibition [2] [%]	IC50 [4] [µM]	inhibition [5] [%]	inhibition [6] [%]	inhibition [8] [%]	IC50 [9] [µM]	inhibition [10] [%]	inhibition [11] [%]	inhibition [12] [%]	inhibition [13] [%]	inhibition [15] [%]	inhibition [16] [%]	inhibition [17] [%]	inhibition [19] [%]	inhibition [20] [%]	inhibition [21] [%]	further results
OC[C@@H]1CNC[C@H](O)[C@H]1O	< 50	< 50	20	< 50	< 50	< 50	236	< 50	< 50									IC50 [3]: 821 µM; IC50 [7]: 34 µM
OC[C@@H]1NCC[C@@H](O)[C@@H]1O	< 50	< 50				< 50		< 50	< 50	< 50	< 50	< 50	< 50	< 50	< 50	< 50	< 50	IC50 [14]: 668 µM; IC50 [18]: 980 µM
OC[C@H]1NCC[C@H](O)[C@@H]1O	< 50	< 50	4.3	< 50		< 50	120	< 50	< 50			< 50		< 50	< 50			IC50 [18]: 120 µM; IC50 [22]: 39 µM
OC[C@@H]1NCC[C@H](O)[C@@H]1O	< 50	< 50		< 50	< 50	< 50		< 50	< 50	< 50	< 50	< 50	< 50	< 50	< 50	< 50	< 50	
OC[C@@H]1NCC[C@H](O)[C@H]1O	< 50	< 50		< 50	< 50	< 50		< 50	< 50	< 50	< 50	< 50	< 50	< 50	< 50	< 50	< 50	
OC[C@H]1NCC[C@H](O)[C@H]1O	< 50	< 50		< 50	< 50	< 50		< 50	< 50	< 50	< 50		< 50	< 50		< 50	< 50	
OC[C@@H]1NC[C@@H](O)[C@H](O)[C@H]1O		< 50				< 50	980	< 50	< 50		< 50					< 50		IC50 [14]: 28 µM; IC50 [18]: 4.3 µM

More lines, main results first:

inhibition [1] [%]	inhibition [2] [%]	IC50 [4] [µM]	inhibition [5] [%]	inhibition [6] [%]	inhibition [8] [%]	IC50 [9] [µM]	inhibition [10] [%]	inhibition [11] [%]	inhibition [12] [%]	inhibition [13] [%]	inhibition [15] [%]	inhibition [16] [%]	inhibition [17] [%]	inhibition [19] [%]	inhibition [20] [%]	inhibition [21] [%]	Structure (SMILES)	further results
< 50	< 50	52	< 50	< 50	< 50	443	< 50	< 50		< 50	< 50	< 50		< 50			OC[C@H]1CNC[C@H](O)[C@@H]1O	IC50 [22]: 334 µM
< 50	< 50	469	< 50	< 50	< 50		< 50	< 50	< 50	< 50	< 50	< 50	< 50	< 50	< 50		OC[C@@H]1CNC[C@@H](O)[C@H]1O	
< 50	< 50	211	< 50	< 50	< 50		< 50	< 50	< 50	< 50	< 50	< 50	< 50	< 50			OC[C@H]1CNC[C@H](O)[C@H]1O	IC50 [22]: 912 µM
< 50	< 50	646	< 50	< 50	< 50		< 50	< 50	< 50		< 50		< 50	< 50	< 50		OC[C@@H]1CNC[C@@H](O)[C@@H]1O	IC50 [3]: 389 µM
